Measurements reported in PubChem BioAssay AID2152 (The Scripps Research Institute Molecular Screening Center, 2009).
About 25 (1%) of roughly 2,300 compounds were called active. Only a selection was taken, and actives are over-represented in it overall. A number with no mark means an inactive call.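 How the source made its calls: active means mean inhibition over three replicate wells above the hit threshold derived in the earlier primary screen (cut at about 45% in these data); inactive means the rest.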

System: Hepatitis C virus core protein (core106 dimerization)
Experiment: inhibitors of HCV core protein dimerization, confirmation, biochemical, TR-FRET, triplicate (AID 2152);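 further: 0% = DMSO wells and 100% = unlabelled core106 competitor control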
Details: TR-FRET GST-/Flag-core106 dimerization, HTRF; at 5 µM; stronger effect = higher value
Method in brief: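 Test system: GST- and Flag-tagged HCV core106 peptides, dimerization via antibody TR-FRET / Amount: 17 nM Flag- plus 13.5 nM GST-core106 / Probe or stimulus: Eu(K)-anti-GST plus XL665-anti-FLAG antibodies / Compound dosing: one 5 µM dose, 0.5% DMSO / Times: 4 h incubation, 22.5 °C / Technique: TR-FRET, 340 nm excitation, 671/617 nm emission / Evaluation: percent inhibition from emission ratio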

Row | Structure (SMILES) | inhibition
1 | Cc1ccc(N2C(=O)/C(=C/c3ccc(CN(CCC#N)S(C)(=O)=O)o3)C(=O)NC2=S)cc1C | -8.42%
2 | COc1ccccc1C(=O)Nc1ccc2c(c1)CC1(C(=O)N(C)C(=O)N(C)C1=O)C1CCCN21 (stereo not given) | 7.78%
3 | CCN1C(=O)/C(=C/c2ccc3c(c2)CCN3CCCCl)C(=O)NC1=S | 15.4%
4 | CN1C(=O)/C(=C/c2cccn2-c2ccc3ccccc3c2)C(=O)NC1=S | 9.68%
5 | Cc1ccccc1-n1c(CNc2ccccc2)nc2ccccc2c1=O | -1.12%
6 | CCOc1cccc(N2C(=O)/C(=C/c3ccco3)C(=O)NC2=S)c1 | 10.6%
7 | COC(=O)[C@@H]1[C@@H](C(=O)OC)C2(c3ccccc3-c3ccccc32)N(c2ccc(Cl)cc2)N1C#N | 8.69%
8 | O=C1NC(=O)N(Cc2ccc(F)cc2)C(=O)/C1=C\c1ccc(N2CCCC2)cc1 | 4.49%
9 | Cc1ccccc1N1C(=O)/C(=C/c2ccco2)C(=O)NC1=S | 66.3% (active)
10 | Cn1cccc1/C=C1/C(=O)NC(=S)N(Cc2ccc(F)cc2)C1=O | 64.5% (active)
